Measured values from ChEMBL document CHEMBL2311405, “Synthesis and biological evaluation of indenoisoquinolines that inhibit both tyrosyl-DNA phosphodiesterase I (Tdp1) and topoisomerase I (Top1)” (J Med Chem, 2013).
pIC50: −log10 of the molar value. Active and inactive are the calls of the source. No cut-off for these calls is given here.

The compounds below were run against Tyrosyl-DNA phosphodiesterase 1 (Homo sapiens, UniProt Q9NUW8) (assay: Inhibition of recombinant Tdp1 (unknown origin) using 5'-[32P]-labeled single-stranded DNA oligonucleotide containing 3'-phosphotyrosine as substrate after 15 mins by PAGE analysis).
Chain of Tyrosyl-DNA phosphodiesterase 1 (Q9NUW8 whole entry): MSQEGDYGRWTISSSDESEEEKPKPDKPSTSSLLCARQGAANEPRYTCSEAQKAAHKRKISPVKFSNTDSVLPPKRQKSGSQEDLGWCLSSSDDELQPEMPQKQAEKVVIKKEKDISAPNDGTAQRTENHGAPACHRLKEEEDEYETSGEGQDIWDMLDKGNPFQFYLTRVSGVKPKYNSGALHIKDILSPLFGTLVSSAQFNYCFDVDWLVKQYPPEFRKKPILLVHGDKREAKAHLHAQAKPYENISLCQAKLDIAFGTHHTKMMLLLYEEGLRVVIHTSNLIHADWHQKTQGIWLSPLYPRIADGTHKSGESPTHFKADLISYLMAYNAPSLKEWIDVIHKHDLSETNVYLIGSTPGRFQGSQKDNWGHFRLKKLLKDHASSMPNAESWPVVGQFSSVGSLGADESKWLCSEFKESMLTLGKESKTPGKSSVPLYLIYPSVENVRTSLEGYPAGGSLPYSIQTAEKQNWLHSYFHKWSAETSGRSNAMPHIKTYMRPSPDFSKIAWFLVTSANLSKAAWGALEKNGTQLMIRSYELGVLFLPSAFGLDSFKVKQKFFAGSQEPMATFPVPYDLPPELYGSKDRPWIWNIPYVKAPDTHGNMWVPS
In the case of `COC(=O)CCC(=O)Nc1ccc2c3c(n(CCCNC(=O)OC(C)(C)C)c(=O)c2c1)-c1ccccc1C3=O`, the pIC50 was < 3.95. With `CC(C)(C)OC(=O)NCCCn1c2c(c3ccc(NC(=O)CCCC(=O)O)cc3c1=O)C(=O)c1ccccc1-2` the pIC50 was < 3.95. `NCCCn1c2c(c3ccc(NC(=O)CCCCC(=O)O)cc3c1=O)C(=O)c1ccccc1-2` was tested, and the pIC50 was < 3.95. In the case of `Cn1c2c(c3ccc(NC(=O)CC(=O)O)cc3c1=O)C(=O)c1ccccc1-2`, the pIC50 was < 3.95. For `NCCCn1c2c(c3ccc(NC(=O)CC(=O)O)cc3c1=O)C(=O)c1ccccc1-2`, the pIC50 was < 3.95. In the case of `CCOC(=O)CNc1ccc2c3c(n(C)c(=O)c2c1)-c1ccccc1C3=O`, the pIC50 was < 3.95. `COC(=O)CC(=O)Nc1ccc2c3c(n(C)c(=O)c2c1)-c1ccccc1C3=O` was tested, and the pIC50 was < 3.95. In the case of `Cn1c2c(c3ccc(NCC(=O)O)cc3c1=O)C(=O)c1ccccc1-2`, the pIC50 was < 3.95. With `COC(=O)C(=O)Nc1ccc2c3c(n(C)c(=O)c2c1)-c1ccccc1C3=O` the pIC50 was < 3.95. `NCCCn1c2c(c3ccc(NC(=O)CCCC(=O)O)cc3c1=O)C(=O)c1ccccc1-2` was tested, and the pIC50 was < 3.95. In the case of `COc1ccc2c(c1)-c1c(c3ccc([N+](=O)[O-])cc3c(=O)n1CCCN=[N+]=[N-])C2=O`, the pIC50 was < 3.95. `NCCCn1c2c(c3ccc(NC(=O)CCC(=O)O)cc3c1=O)C(=O)c1ccccc1-2` was tested, and the pIC50 was < 3.95. With `COC(=O)CCCC(=O)Nc1ccc2c3c(n(CCCNC(=O)OC(C)(C)C)c(=O)c2c1)-c1ccccc1C3=O` the pIC50 was < 3.95. `COC(=O)CC(=O)Nc1ccc2c3c(n(CCCNC(=O)OC(C)(C)C)c(=O)c2c1)-c1ccccc1C3=O` was tested, and the pIC50 was < 3.95. In the case of `COC(=O)CCCC(=O)Nc1ccc2c3c(n(C)c(=O)c2c1)-c1ccccc1C3=O`, the pIC50 was < 3.95. In the case of `NCCCn1c2c(c3ccc(NC(=O)C(=O)O)cc3c1=O)C(=O)c1ccccc1-2`, the pIC50 was < 3.95. With `COC(=O)CCC(=O)Nc1ccc2c3c(n(C)c(=O)c2c1)-c1ccccc1C3=O` the pIC50 was < 3.95. For `COC(=O)CCCCC(=O)Nc1ccc2c3c(n(C)c(=O)c2c1)-c1ccccc1C3=O`, the pIC50 was < 3.95. With `CC(C)(C)OC(=O)NCCCn1c2c(c3ccc(NCC(=O)O)cc3c1=O)C(=O)c1ccccc1-2` the pIC50 was < 3.95.

Each compound was assayed against T1, DNA topoisomerase 1 (Homo sapiens) (UniProt P11387) (assay: Inhibition of recombinant Top1 (unknown origin) using 3'-[32P]-end-labeled 117 bp oligonucleotide as substrate after 20 mins by SDS-PAGE analysis).
T1 sequence (whole entry): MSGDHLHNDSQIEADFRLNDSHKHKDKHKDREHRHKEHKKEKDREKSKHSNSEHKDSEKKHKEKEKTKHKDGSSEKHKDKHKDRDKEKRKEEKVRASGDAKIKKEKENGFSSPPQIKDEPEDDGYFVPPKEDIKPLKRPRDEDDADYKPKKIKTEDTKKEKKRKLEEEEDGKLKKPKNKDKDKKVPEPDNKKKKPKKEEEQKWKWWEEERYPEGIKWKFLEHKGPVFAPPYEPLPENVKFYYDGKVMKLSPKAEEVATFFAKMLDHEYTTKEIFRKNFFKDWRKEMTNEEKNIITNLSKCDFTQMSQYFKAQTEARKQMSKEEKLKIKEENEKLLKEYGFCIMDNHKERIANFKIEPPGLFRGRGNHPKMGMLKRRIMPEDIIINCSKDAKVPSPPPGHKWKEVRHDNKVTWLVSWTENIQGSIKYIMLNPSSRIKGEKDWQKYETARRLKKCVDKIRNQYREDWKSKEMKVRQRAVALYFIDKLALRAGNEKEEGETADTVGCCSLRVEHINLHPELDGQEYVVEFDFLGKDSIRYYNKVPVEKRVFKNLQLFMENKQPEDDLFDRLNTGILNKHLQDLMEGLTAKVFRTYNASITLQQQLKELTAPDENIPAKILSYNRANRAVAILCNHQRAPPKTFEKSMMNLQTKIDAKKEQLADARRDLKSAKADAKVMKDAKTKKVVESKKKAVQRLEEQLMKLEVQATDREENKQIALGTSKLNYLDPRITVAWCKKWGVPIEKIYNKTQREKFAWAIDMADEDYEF
Summary of the method: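 3′-[32P]-end-labeled 117-bp DNA at 2 nM incubated with recombinant Top1 at 25 °C for 20 min across a range of compound concentrations. Stopped with SDS (0.5% final) plus formamide loading dye, then 20% denaturing PAGE. Dried gels were phosphorimaged.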
With `COC(=O)CCC(=O)Nc1ccc2c3c(n(CCCNC(=O)OC(C)(C)C)c(=O)c2c1)-c1ccccc1C3=O` the inhibition was “inactive”. For `CC(C)(C)OC(=O)NCCCn1c2c(c3ccc(NC(=O)CCCC(=O)O)cc3c1=O)C(=O)c1ccccc1-2`, the inhibition was “inactive”. In the case of `NCCCn1c2c(c3ccc(NC(=O)CCCCC(=O)O)cc3c1=O)C(=O)c1ccccc1-2`, the inhibition was “inactive”. With `CC(=O)Nc1ccc2c3c(n(CCCN)c(=O)c2c1)-c1ccccc1C3=O` the inhibition was “inactive”. For `NCCCn1c2c(c3ccc(NC(=O)CC(=O)O)cc3c1=O)C(=O)c1ccccc1-2`, the inhibition was “inactive”. With `CCOC(=O)CNc1ccc2c3c(n(C)c(=O)c2c1)-c1ccccc1C3=O` the inhibition was “inactive”. In the case of `CC(=O)Nc1ccc2c3c(n(CCCN)c(=O)c2c1)-c1ccccc1C3O` (centres undefined), the inhibition was “inactive”. For `COC(=O)CC(=O)Nc1ccc2c3c(n(C)c(=O)c2c1)-c1ccccc1C3=O`, the inhibition was “inactive”. `Cn1c2c(c3ccc(NCC(=O)O)cc3c1=O)C(=O)c1ccccc1-2` was tested, and the inhibition was “inactive”. In the case of `COC(=O)C(=O)Nc1ccc2c3c(n(C)c(=O)c2c1)-c1ccccc1C3=O`, the inhibition was “inactive”. In the case of `NCCCn1c2c(c3ccc(NC(=O)CCCC(=O)O)cc3c1=O)C(=O)c1ccccc1-2`, the inhibition was “inactive”. For `COc1ccc2c(c1)-c1c(c3ccc([N+](=O)[O-])cc3c(=O)n1CCCN=[N+]=[N-])C2=O`, the inhibition was “inactive”. For `NCCCn1c2c(c3ccc(NC(=O)CCC(=O)O)cc3c1=O)C(=O)c1ccccc1-2`, the inhibition was “inactive”. `COC(=O)CCCC(=O)Nc1ccc2c3c(n(CCCNC(=O)OC(C)(C)C)c(=O)c2c1)-c1ccccc1C3=O` was tested, and the inhibition was “inactive”. For `COC(=O)CC(=O)Nc1ccc2c3c(n(CCCNC(=O)OC(C)(C)C)c(=O)c2c1)-c1ccccc1C3=O`, the inhibition was “inactive”. For `COC(=O)CCCC(=O)Nc1ccc2c3c(n(C)c(=O)c2c1)-c1ccccc1C3=O`, the inhibition was “inactive”. In the case of `NCCCn1c2c(c3ccc(NC(=O)C(=O)O)cc3c1=O)C(=O)c1ccccc1-2`, the inhibition was “inactive”. With `CC(=O)Nc1ccc2c3c(n(CCCO)c(=O)c2c1)-c1ccccc1C3=O` the inhibition was “inactive”. For `COC(=O)CCCCC(=O)Nc1ccc2c3c(n(C)c(=O)c2c1)-c1ccccc1C3=O`, the inhibition was “inactive”. For `CC(C)(C)OC(=O)NCCCn1c2c(c3ccc(NCC(=O)O)cc3c1=O)C(=O)c1ccccc1-2`, the inhibition was “inactive”.
